According to ChEMBL document CHEMBL4145471, “New 1,5 and 2,5-disubstituted tetrazoles-dependent activity towards surface barrier of Candida albicans” (Eur J Med Chem, 2018):

What was measured:
[1] = test system: Candida albicans; experiment: Antifungal activity against Candida albicans ATCC 90028 assessed as inhibition of metabolic activity at 5 ug/ml after 48 hrs in presence of 40 ug/ml fluconazol by XTT assay relative to control; format: functional; settings: values are per cent of control
In short: (§1)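 Checkerboard against strain ATCC 90028, inoculum per M27-A3: fluconazole 80-1.25 µg/mL on one axis, tetrazole 80-1.25 µg/mL on the other. Plates at 35°C for 48 h, then XTT metabolic reduction read at 475 nm (660 nm reference). Activity is the drop in mean absorbance against untreated growth control. FICs and their summed FIC index are taken at 50% reduction in metabolic activity.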

[2] = test system: Candida albicans; experiment: Antifungal activity against Candida albicans ATCC 90028 assessed as inhibition of metabolic activity at 10 ug/ml after 48 hrs in presence of 5 ug/ml fluconazol by XTT assay relative to control; format: functional; settings: values are per cent of control; in short: as §1
[3] = test system: Candida albicans; experiment: Antifungal activity against Candida albicans ATCC 90028 assessed as inhibition of metabolic activity at 5 ug/ml after 48 hrs in presence of 20 ug/ml fluconazol by XTT assay relative to control; format: functional; settings: values are per cent of control; in short: as §1
[4] = test system: Candida albicans; experiment: Synergistic antifungal activity against Candida albicans ATCC 90028 at 40 ug/ml after 48 hrs in presence of 10 ug/ml fluconazol by checkerboard assay relative to control; format: functional
In short: (§2)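 Checkerboard in C. albicans ATCC 90028, inoculum prepared per CLSI M27-A3 in RPMI. Fluconazole serially diluted 80-1.25 µg/mL across the plate against the partner compound at 80-1.25 µg/mL final. Incubated 48 h at 35°C. Metabolic activity read by XTT reduction at 475 nm (660 nm reference), given as % of the untreated growth control.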

[5] = test system: Candida albicans; experiment: Synergistic antifungal activity against Candida albicans ATCC 90028 at 40 ug/ml after 48 hrs in presence of 2.5 ug/ml fluconazol by checkerboard assay relative to control; format: functional
In short: (§3)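 Checkerboard microdilution (M27-A3) on C. albicans ATCC 90028 in RPMI 1640: fluconazole (80-1.25 µg/mL) crossed with tetrazole (80-1.25 µg/mL final), incubated at 35°C for 48 h. Growth by OD405 at 18 and 48 h, endpoint taken as 100% inhibition. FIC index = sum of the two agents' FICs; <1 synergism, >1 antagonism.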

[6] = test system: Candida albicans; experiment: Antifungal activity against Candida albicans ATCC 90028 assessed as metabolic activity at 20 ug/ml after 48 hrs in presence of 40 ug/ml fluconazol by XTT assay relative to control
[7] = test system: Candida albicans; experiment: Synergistic antifungal activity against Candida albicans ATCC 90028 at 80 ug/ml after 48 hrs in presence of 10 ug/ml fluconazol by checkerboard assay relative to control; format: functional; in short: as §2
[8] = test system: Candida albicans; experiment: Synergistic antifungal activity against Candida albicans ATCC 90028 at 5 ug/ml after 48 hrs in presence of 40 ug/ml fluconazol by checkerboard assay relative to control; format: functional; in short: as §2
[9] = test system: Candida albicans; experiment: Synergistic antifungal activity against Candida albicans ATCC 90028 at 1.25 ug/ml after 48 hrs in presence of 40 ug/ml fluconazol by checkerboard assay relative to control; format: functional
In short: (§4)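 Checkerboard per M27-A3 against ATCC 90028: fluconazole at 80–1.25 µg/mL horizontally and partner compound at 80–1.25 µg/mL vertically, 100 µL yeast inoculum per well, 35°C for 48 h. After 48 h, metabolic activity was measured by XTT reduction at 475 nm (660 nm reference) relative to untreated growth control. FIC index is the sum of the FICs; <1 was defined as synergism and >1 as antagonism.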

[10] = test system: Candida albicans; experiment: Synergistic antifungal activity against Candida albicans ATCC 90028 assessed as fluconazol FIC at 1.25 to 80 ug/ml after 48 hrs by checkerboard assay; format: functional; in short: as §4
[11] = test system: Candida albicans; experiment: Antifungal activity against Candida albicans ATCC 90028 at 0.25 ug/ml after 48 hrs relative to control; format: functional
In short: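 Fluconazole (water stock, diluted in RPMI 1640) tested by CLSI M27-A3 broth microdilution against C. albicans ATCC 90028. Inoculum 1.8×10^3 cells/mL in RPMI 1640 buffered with MOPS, pH 7.0. Incubation at 35°C without agitation, read at 18 and 48 h. Growth by OD405 and visually; inhibition % calculated against solvent growth-control wells after subtracting sterility-control wells.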

[12] = test system: Candida albicans; experiment: Synergistic antifungal activity against Candida albicans ATCC 90028 at 20 ug/ml after 48 hrs in presence of 1.25 ug/ml fluconazol by checkerboard assay relative to control; format: functional; in short: as §2
[13] = test system: Candida albicans; experiment: Synergistic antifungal activity against Candida albicans ATCC 90028 at 1.25 ug/ml after 48 hrs in presence of 1.25 ug/ml fluconazol by checkerboard assay relative to control; format: functional; settings: ATCC 90028, 48 h, read-out: GI; in short: as §4
[14] = test system: Candida albicans; experiment: Synergistic antifungal activity against Candida albicans ATCC 90028 at 80 ug/ml after 48 hrs in presence of 2.5 ug/ml fluconazol by checkerboard assay relative to control; format: functional; in short: as §3
[15] = test system: Candida albicans; experiment: Antifungal activity against Candida albicans ATCC 90028 assessed as metabolic activity at 1.25 ug/ml after 48 hrs in presence of 1.25 ug/ml fluconazol by XTT assay relative to control; settings: ATCC 90028, 48 h
[16] = test system: Candida albicans; experiment: Synergistic antifungal activity against Candida albicans ATCC 90028 at 80 ug/ml after 48 hrs in presence of 80 ug/ml fluconazol by checkerboard assay relative to control; format: functional; settings: ATCC 90028, 48 h, read-out: GI; in short: as §2
[17] = test system: Candida albicans; experiment: Synergistic antifungal activity against Candida albicans ATCC 90028 at 20 ug/ml after 48 hrs in presence of 80 ug/ml fluconazol by checkerboard assay relative to control; format: functional; in short: as §2
[18] = test system: Candida albicans; experiment: Synergistic antifungal activity against Candida albicans ATCC 90028 at 20 ug/ml after 48 hrs in presence of 20 ug/ml fluconazol by checkerboard assay relative to control; format: functional; settings: ATCC 90028, 48 h, read-out: GI; in short: as §2
[19] = test system: Candida albicans; experiment: Antifungal activity against Candida albicans ATCC 90028 assessed as metabolic activity at 40 ug/ml after 48 hrs in presence of 1.25 ug/ml fluconazol by XTT assay relative to control
[20] = test system: Candida albicans; experiment: Antifungal activity against Candida albicans ATCC 90028 at 0.0313 ug/ml after 18 hrs relative to control; format: functional
[21] = test system: Candida albicans; experiment: Antifungal activity against Candida albicans ATCC 90028 assessed as inhibition of metabolic activity at 2.5 ug/ml after 48 hrs in presence of 1.25 ug/ml fluconazol by XTT assay relative to control; format: functional; settings: values are per cent of control
In short: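 C. albicans ATCC 90028 in checkerboard: fluconazole serial dilutions (80-1.25 µg/mL) crossed with tetrazole (80-1.25 µg/mL final), M27-A3 inoculum in RPMI 1640, 35°C for 48 h. Metabolic activity measured by XTT reduction, read at 475 nm (660 nm reference). Activity expressed relative to untreated growth control absorbance.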

## ClCCCn1nnnc1-c1ccccc1Cl
[1]
  residual activity: 86.34%
[2]
  residual activity: 100%
[3]
  residual activity: 73.79%
[4]
  growth inhibition (GI): 99.59%
[5]
  growth inhibition (GI): 99.14%
[6]
  Metabolic activity: 82.92%
[7]
  growth inhibition (GI): 99.78%
[8]
  growth inhibition (GI): 99.25%
[9]
  growth inhibition (GI): 99.16%
[10]
  FIC: 5
  fold change (FC): 5
[11]
  Activity: 99.62%
[12]
  growth inhibition (GI): 100%
[13]
  inhibition of growth at 1.25 µg/mL: 99.7%
[14]
  growth inhibition (GI): 99.67%
[15]
  metabolic activity at 1.25 µg/mL: 86.4%
[16]
  inhibition of growth at 80 µg/mL: 99.8%
[17]
  growth inhibition (GI): 99.33%
[18]
  inhibition of growth at 20 µg/mL: 99.7%
[19]
  Metabolic activity: 13.59%
[20]
  Activity: 99.51%
[21]
  residual activity: 0%

## CCOC(=O)CCn1nnc(-c2ccccc2)n1
[1]
  residual activity: 94.92%
[2]
  residual activity: 100%
[3]
  residual activity: 67.66%
[4]
  growth inhibition (GI): 99.53%
[5]
  growth inhibition (GI): 99.74%
[6]
  Metabolic activity: 99.65%
[7]
  growth inhibition (GI): 99.84%
[8]
  growth inhibition (GI): 99.51%
[9]
  growth inhibition (GI): 99.46%
[10]
  FIC: 5
[11]
  Activity: 98.7%
[12]
  growth inhibition (GI): 99.79%
[13]
  inhibition of growth at 1.25 µg/mL: 99.8%
[14]
  growth inhibition (GI): 99.77%
[15]
  metabolic activity at 1.25 µg/mL: 87%
[16]
  inhibition of growth at 80 µg/mL: 99.6%
[17]
  growth inhibition (GI): 99.25%
[18]
  inhibition of growth at 20 µg/mL: 99.5%
[19]
  Metabolic activity: 66.6%
[20]
  Activity: 99.34%
[21]
  residual activity: 90.2%

## Cc1ccc(-c2nnn(CCCN3CCOCC3)n2)cc1
[1]
  residual activity: 100%
[2]
  residual activity: 100%
[3]
  residual activity: 93.31%
[4]
  growth inhibition (GI): 99.69%
[5]
  growth inhibition (GI): 99.77%
[6]
  Metabolic activity: 93.5%
[7]
  growth inhibition (GI): 99.8%
[8]
  growth inhibition (GI): 99.15%
[9]
  growth inhibition (GI): 99.36%
[10]
  FIC: 5
[11]
  Activity: 98.68%
[12]
  growth inhibition (GI): 98.75%
[13]
  inhibition of growth at 1.25 µg/mL: 99%
[14]
  growth inhibition (GI): 99.54%
[15]
  metabolic activity at 1.25 µg/mL: 74.3%
[16]
  inhibition of growth at 80 µg/mL: 99.5%
[17]
  growth inhibition (GI): 99.26%
[18]
  inhibition of growth at 20 µg/mL: 99.1%
[19]
  Metabolic activity: 40.06%
[20]
  Activity: 99.87%
[21]
  residual activity: 100%
